Data from ChEMBL document CHEMBL1122610, “Dichloro[1,2-bis(4-hydroxyphenyl)ethylenediamine]platinum(II) complexes: an approach to develop compounds with a specific effect on the hormone-dependent mammary carcinoma” (J Med Chem, 1984).
Values joined by “and” are separate entries in the source; they are usually repeats but may differ in a detail not shown here. Identical values can stand only once.

How the values were obtained:
Rattus norvegicus [1] = test: Compound was tested for the survival against L5222 Leukemia implanted rat at dose 20(60) mg/kg; type: functional, organism-based
Method in brief: (§1)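 BD IX rats (3–6 months old, half female, half male), six per dose group, given 1 × 10^6 L 5222 cells in 1.0 mL physiological saline i.p. on day 0. The complex was in olive oil at a final 1 mg/mL and given i.p. as three injections, on days 1, 2, 3 or days 1, 5, 9. Read-out is median survival day and percent ILS.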

Mus musculus [2] = test: Number of deaths against the ADJ/PC6 Plasmacytoma cells of the BALB/C mouse at a dose of 20 mg/kg after 37 days was determined in vivo; Value denoted as dead/test = 2/10; type: functional, organism-based; parameters: dose 20 mg/kg
Mus musculus [3] = test: Antitumor activity against the ADJ/PC6 Plasmacytoma cells of the BALB/C mouse at a dose of 20 mg/kg after 37 days was determined in vivo; type: functional, organism-based; parameters: dose 20 mg/kg
Method in brief: (§2)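 Female Balb/C mice, 14–18 g, inoculated subcutaneously with 5 × 10^6 ADJ/PC6 cells in 0.1 mL PBS (day 0). Compounds suspended in olive oil, given intraperitoneally as a single dose (day 1) or triple dose (days 1, 2, 3). Groups usually of 10 animals; cisplatin positive control. Test ran about 38 days; activity read as mean tumor volume as percent of untreated control (T/C, %).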

[4] = target: Estrogen receptor (Bos taurus) (UniProt Q9XSB5+P49884); test: In vitro inhibition of 1*10e-9 M [3H]estradiol binding to Estrogen receptor of calf uterine cytosol at 1*10e-5 M; type: protein assay
Method in brief: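 Competition of [3H]estradiol binding in calf uterine cytosol (final protein 5 mg/mL); bound and free ligand separated by dextran-coated charcoal; percent inhibition of binding reported.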

Mus musculus [5] = test: Antitumor activity against the ADJ/PC6 Plasmacytoma cells of the BALB/C mouse at a dose of 20 mg/kg after 38 days was determined in vivo; Value denoted as dead/test = 0/10; type: functional, organism-based; parameters: dose 20 mg/kg; method in brief: as §2
Mus musculus [6] = test: Number of deaths against the ADJ/PC6 Plasmacytoma cells of the BALB/C mouse at a dose of 15 mg/kg after 38 days was determined in vivo; type: functional, organism-based; parameters: dose 15 mg/kg
Mus musculus [7] = test: Animals without tumor after the test against the ADJ/PC6 Plasmacytoma cells of the BALB/C mouse at a dose of 20 mg/kg after 37 days was determined in vivo; type: functional, organism-based; parameters: dose 20 mg/kg
Mus musculus [8] = test: Animals without tumor after the test against the ADJ/PC6 Plasmacytoma cells of the BALB/C mouse at a dose of 15 mg/kg after 38 days was determined in vivo; type: functional, organism-based; parameters: dose 15 mg/kg
Rattus norvegicus [9] = test: Compound was tested for the increase in life span of L5222 Leukemia implanted rat at dose 20(60) mg/kg; type: functional, organism-based
Method in brief: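 BD IX rats, 3–6 months old, half female and half male, six per dose group, given 1 × 10^6 L 5222 cells in 1.0 mL physiological saline intraperitoneally (day 0). Complex dissolved in olive oil at 1 mg/mL; three injections on days 1, 2, 3 or 1, 5, 9. Scored as percent increased life span (ILS).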

Mus musculus [10] = test: Number of deaths against the ADJ/PC6 Plasmacytoma cells of the BALB/C mouse at a dose of 20 mg/kg after 38 days was determined in vivo; type: functional, organism-based; parameters: dose 20 mg/kg
Mus musculus [11] = test: Antitumor activity against the ADJ/PC6 Plasmacytoma cells of the BALB/C mouse at a dose of 15 mg/kg after 38 days was determined in vivo; Value denoted as dead/test = 1/10; type: functional, organism-based; parameters: dose 15 mg/kg; method in brief: as §2
Mus musculus [12] = test: Animals without tumor after the test against the ADJ/PC6 Plasmacytoma cells of the BALB/C mouse at a dose of 20 mg/kg after 38 days was determined in vivo; type: functional, organism-based; parameters: dose 20 mg/kg
Mus musculus [13] = test: Antitumor activity against the ADJ/PC6 Plasmacytoma cells of the BALB/C mouse at a dose of 8 mg/kg after 37 days was determined in vivo; type: functional, organism-based; parameters: dose 8 mg/kg; method in brief: as §2
Rattus norvegicus [14] = test: Compound was tested for the survival against L5222 Leukemia implanted rat at dose 3.5(10.5)mg/kg; type: functional, organism-based; method in brief: as §1
Mus musculus [15] = test: Number of deaths against the ADJ/PC6 Plasmacytoma cells of the BALB/C mouse at a dose of 8 mg/kg after 37 days was determined in vivo; type: functional, organism-based; parameters: dose 8 mg/kg
Rattus norvegicus [16] = test: Compound was tested for the survival against L5222 Leukemia implanted rat at dose 3.5(10.5) mg/kg; type: functional, organism-based; method in brief: as §1
ADJ/PC6 = test: In vitro incorporation of the [3H]thymidine into the ADJ/PC6 Plasmacytoma cells; type: functional, cell-based; conditions: Mus musculus
Method in brief: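 ADJ/PC6 tumor taken from passaged female Balb/C mice, minced and gently dispersed, then suspended in Eagle's MEM with 5% heat-inactivated horse serum, Hepes (5 mg/mL) and 0.1% Pluronic F 68, and filtered through gauze. Cells incubated 3 h at 37 °C with shaking, then pulsed with 1 μCi [methyl-3H]thymidine for 2 h. Ice-cold PBS stop, saline washes, sonication. Triplicates.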

Mus musculus [17] = test: Animals without tumor after the test against the ADJ/PC6 Plasmacytoma cells of the BALB/C mouse at a dose of 8 mg/kg after 37 days was determined in vivo; type: functional, organism-based; parameters: dose 8 mg/kg
MDA-MB-231 = test: In vitro incorporation of [3H]thymidine into hormone-independent MDA-MB 231 breast cancer cells; type: functional, cell-based; conditions: Homo sapiens
Method in brief: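 MDA-MB 231 cells grown in McCoy 5a with 10% newborn calf serum and gentamycin, switched to 5% serum 1 h before the experiment. Compounds added from fresh 1000-fold Me2SO concentrates (final solvent 0.1%). [3H]Thymidine incorporation into TCA-precipitable material measured. Mean of triplicates.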

Substance	Median day of survival (Rattus norvegicus [1])	Deaths (Mus musculus [2])	T/C (Mus musculus [3]) [%]	inhibition [4]	T/C (Mus musculus [5]) [%]	Deaths (Mus musculus [6])	Activity (Mus musculus [7])	Activity (Mus musculus [8])	ILS (Rattus norvegicus [9]) [%]	Deaths (Mus musculus [10])	T/C (Mus musculus [11]) [%]	Activity (Mus musculus [12])	T/C (Mus musculus [13]) [%]	Median day of survival (Rattus norvegicus [14])	Deaths (Mus musculus [15])	Median day of survival (Rattus norvegicus [16])	ID50 (ADJ/PC6) [µM]	Activity (Mus musculus [17])	ID50 (MDA-MB-231) [nM]
(+) R,R-dichloro-[1,2-bis(4-hydroxyphenyl)ethylenediamine]platinum (II)	18	2	0	11% and 13.7% and 9.7%	0	1	8	7	175	0	1	7	–	–	–	–	–	–	–
CISPLATIN	–	–	–	–	–	–	–	–	–	–	–	–	0	14.5	0	17.5	9.5	10	650
